Consider 88 molecules from PubChem BioAssay AID504383 (The Scripps Research Institute Molecular Screening Center, 2011).

SMILES strings stand for the structures. Among all 2,500 compounds or so, about 1,200 (48%) were called active. So high a share suggests a set chosen from earlier hits. This is one part of the list. Values without a mark were called inactive.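 The calls were made as follows: active = mean activation above the low control average plus 3 SD, as set in the primary screen (cut at about 12% in these data); inactive = the rest.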

The target in this experiment is Troponin I, cardiac muscle (Homo sapiens) + Troponin T, cardiac muscle (Homo sapiens) + Troponin C, slow skeletal and cardiac muscles (Homo sapiens) (UniProt P19429+P45379+P63316). Put plainly: calcium sensitizers of cardiac thin filaments – biochemical, IANBD-TnC fluorescence, triplicate, confirmation (AID 504383).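 Also: 0% = DMSO at 0.472 mM calcium and 100% = DMSO at 2.9 mM calcium.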 As to conditions: IANBD-labeled cardiac RTF, Ca2+ sensitivity fluorescence; at 7.2 µM; hits give high values; scaled from EC20 to saturating calcium; tested at EC20 calcium, 0.472 mM. The method, boiled down: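 Assay system: labelled regulated thin filaments / Timing: 15 min at 25 °C / Detection: fluorescence intensity of labelled filaments / Measure: fluorescence gain scaled between EC20 and EC100 calcium controls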
In the case of `CCOc1ccc(NC(=O)/C(C#N)=C\c2ccc(N3CCCC3)c(C)c2)cc1`, the activation is 1.35%.

Regarding `Cc1ccc(-c2nn(-c3ccccc3)cc2/C=C2\SC(=S)N(CCCCCC(=O)O)C2=O)o1`, the activation was 23.1% (active).

Regarding `CC(C)NC(=O)C1CCCN(c2nnc(-n3cccc3)s2)C1` (stereo not drawn), the activation was 1270% (active).

Turning to `Nc1c(S(=O)(=O)c2ccccc2)c2nc3ccccc3nc2n1/N=C/c1ccco1`, the activation is 4.69%.

`CCNc1ccc2noc3c2c1C(=O)c1ccccc1-3`: the activation was 15.8% (active).

`OC(CNCC1CCCO1)Cn1c2ccc(Br)cc2c2cc(Br)ccc21` (stereo not drawn): the activation was 34.1% (active).

Regarding `CN(C)C(CNC(=O)CSc1nc2ccccc2c(=O)n1Cc1ccco1)c1ccccc1` (stereo not drawn), the activation is 12.1% (active).

With `O=C1c2c(O)cc(O)cc2O[C@@]12c1c(cc(O)c3c1O[C@H](c1ccc(O)cc1)[C@@H](O)C3)O[C@@H]2c1ccc(O)cc1`, the activation was 5.77%.

`CC(C)(C)OC(=O)NCCCC[C@@H](C(=O)N1CCN(C(=O)OC(C)(C)C)CC1)n1cc(CCC(=O)O)nn1`: the activation is 7.02%.

Turning to `O=C(CCSc1ccccc1)N1CCN(C(=O)c2ccco2)CC1`, the activation was 135% (active).

Regarding `O=C(Nc1cccc2c1N(C(=O)c1ccco1)CCC2)c1ccco1`, the activation was 25.9% (active).

As for `CCOC(=O)CC1=NS(=O)(=O)c2ccccc2N1`, the activation is 9.51%.

With `COc1ccc(-c2cc(C(F)(F)F)nc(S(=O)(=O)CCCC(=O)Nc3cc(C)on3)n2)cc1OC`, the activation was 16.4% (active).

With `COCCCN1C(=O)/C(=C/c2ccc(CNS(=O)(=O)c3ccccc3)o2)C(C(=O)OC)=C1C`, the activation was 8.19%.

As to `CCC(=O)N1CCC2(CC1)Oc1ccc(Cl)cc1C(=O)C21CC(c2cccnc2)=NO1` (stereo not drawn), the activation was 19.6% (active).

In the case of `Cc1ccc(C(=O)NNC(=O)CSc2nnc(-c3ccncc3)n2-c2ccc(C)cc2)cc1`, the activation was 7.51%.

Turning to `O=C(NCc1ccccc1)c1ccc(N2CCC3(CC2)CC(c2ccccc2)=NO3)c([N+](=O)[O-])c1`, the activation was 5.88%.

On to `O=C(Nc1ccc2c(c1)OCO2)c1ccc2c(c1)OCO2`, for which the activation was 16.1% (active).

Turning to `CC1(c2ccc(OC(F)F)cc2)NC(=O)N(CC(=O)Nc2ccc(F)cc2)C1=O` (stereo not drawn), the activation was 1.92%.

On to `C/C(=N\NC(=O)c1cc2c(s1)CCC(C)C2)c1ccc[nH]1` (stereo not drawn), for which the activation is 5.66%.

As to `CC(=O)Nc1ccc(Nc2cc(N(C)C)c3nonc3c2[N+](=O)[O-])cc1`, the activation is 99.2% (active).

For `O=C1c2ccccc2-c2onc3ccc(NCc4ccco4)c1c23`, the activation was 1.47%.

With `CCC1Oc2ccc(C)cc2N(CC(=O)NCc2cccs2)C1=O` (stereo not drawn), the activation was -5.95%.

In the case of `C=C1C(=O)O[C@@]23[C@H]1CC[C@@H](C)[C@@H]2CC[C@@]1(C)O[C@@H]31`, the activation is 11.9% (active).

Take `O=C(O)c1ccccc1C1=Nc2ccc(O)cc2Oc2cc(O)ccc21`: the activation was 5.85%.

With `COC(=O)CNC(=O)COC(=O)c1cc(F)c(F)cc1Cl`, the activation is 7.53%.

As to `O=C(Nc1ccccc1C(=O)N/N=C/c1ccco1)c1ccc(F)cc1`, the activation is 10.3%.

For `N#CC1=C(N)SC(N)=C(C#N)C1CCc1ccccc1`, the activation was 0.43%.

For `Cc1cc(C=O)c(C)n1-c1ccc(Oc2ccc([N+](=O)[O-])cn2)cc1`, the activation is 4.85%.

For the molecule `Cc1cccc(C)c1-n1c(C)nn(-c2ncc(C(F)(F)F)cc2Cl)c1=O`, the activation is 2.27%.

For the molecule `CCC(C)(C)NC(=O)C(c1ccc(F)cc1)N(Cc1ccco1)C(=O)c1cnccn1` (stereo not drawn), the activation was 70.6% (active).

On to `Cn1nc(-c2ccccc2)c(C(=O)Nc2ccc(C(F)(F)F)cc2)c1Cl`, for which the activation is 26.2% (active).

Regarding `Cc1occc1C(=O)N=Nc1c(O)n(C)c2ccccc12`, the activation was 15.2% (active).

For `CC(C)OC(=O)c1c2c(n3ccccc13)C(=O)c1ccccc1C2=O`, the activation was 9.36%.

Regarding `CCOC(=O)CCC(=O)NCc1ccc2c(c1)cc(C)n2C`, the activation is 11.9% (active).

As to `CCOC(=O)/C(=C/C1=CC(=C/N(C)C)/C(=O)O1)C(C)=O`, the activation was 87.4% (active).

With `O=C(O)CN1C(=O)/C(=C\c2cn(CC(=O)N3CCOCC3)c3ccccc23)SC1=S`, the activation is 16.6% (active).

In the case of `CCOC(=O)/C(=N\Nc1ccc(C(C)=O)cc1)c1csc(Nc2ccccc2)n1`, the activation is 11.1%.

For the molecule `NC(N)=NCc1cccc(I)c1`, the activation was 7.58%.

With `Cc1cc(Br)c2c(c1)C(O)(N1CCCCC1C)C(=O)N2` (stereo not drawn), the activation is 12.6% (active).

For the molecule `O=C(O)CCCC(=O)Nc1ccc(C(=O)NCc2cccnc2)cc1`, the activation was 0.95%.

Regarding `CC(=O)Nc1ccc(N2C(=O)c3cccc4c(O)ccc(c34)C2=O)cc1`, the activation was 2.36%.

For the molecule `COc1ccc(C(=O)Nn2cnc3scc(-c4cccs4)c3c2=O)c(O)c1`, the activation was 29.8% (active).

For `CN1C(=O)/C(=C/C=C2\SCCN2C)OC1=S`, the activation is 31.5% (active).

On to `O=C(O)c1ccccc1-c1c2cc(I)c(=O)c(I)c-2oc2c(I)c(O)c(I)cc12`, for which the activation is 5.23%.

In the case of `Cc1ccc(N2C3=C(C(=O)CC(C)(C)C3)C(c3cn(C)nc3C)C3=C2CC(C)(C)CC3=O)cc1`, the activation is 35.1% (active).

For `COc1cc(N2CCCC2)c(OC)cc1/C=C1/NC(=S)NC1=O`, the activation is 113% (active).

With `CC/C(=C/c1sc2ccccc2[n+]1CC)SC`, the activation is 2.73%.

Consider `CCn1c(NC(=O)Nc2cccc(C)c2C)cc2sccc21`, for which the activation is 12.6% (active).

Take `COC(=O)CCN(C(=O)c1ccc([N+](=O)[O-])cc1)c1ccccn1`: the activation was 19.7% (active).

Turning to `Clc1cccc(C[n+]2cc(-c3ccccc3)n3c2CCC3)c1`, the activation is 4.21%.

Regarding `OCCNCc1cccc(OCc2ccc(Cl)cc2)c1`, the activation is 173% (active).

For the molecule `CCn1cc([N+](=O)[O-])c(C(=O)Nc2ccn(Cc3ccccc3)n2)n1`, the activation was 19.6% (active).

Turning to `COc1ccccc1Nc1nc(N2CCOCC2)nc(N2CCOCC2)n1`, the activation was 7.77%.

Regarding `COc1cc(/C=C(/C#N)C(=O)NCCCc2ccccc2)ccc1OCC(=O)O`, the activation was 11.5%.

For `Cc1ccc(NC(=O)CN(C)C(=O)COC(=O)COc2ccc(C#N)cc2)cc1`, the activation is 3.65%.

For the molecule `COc1cc2nc(/C=C/c3ccc(N(C)C)cc3)sc2cc1SC`, the activation is -0.52%.

As for `CCN(CC(=O)Nc1ccccc1C(F)(F)F)C(=O)c1ccc(-n2nc(C)c(CCC(=O)OC)c2C)cc1`, the activation was 29.8% (active).

Take `CCCCC1OC23CCCCC2C(C#N)(C#N)C1(C#N)C(=N)O3` (stereo not drawn): the activation was 13% (active).

As for `COc1cccc(/C=N/c2nc3ccccc3[nH]2)c1O`, the activation was 6.09%.

Consider `O=C(COC(=O)C1CCC(=O)N1)Nc1ccc(Oc2ccccc2)cc1` (stereo not drawn), for which the activation was 5.98%.

On to `CCCCOc1[nH]c2nc(-c3ccco3)n(Cc3ccco3)c(=N)c2c1C#N`, for which the activation is 7.26%.

For `COc1cc(/C=C/C(=O)c2ccc3c(c2)OCO3)cc(Cl)c1O`, the activation was 15.6% (active).

Turning to `CCC1(O)C(=O)OCc2c1cc1n(c2=O)Cc2cc3cc(O)ccc3nc2-1` (stereo not drawn), the activation is 16.1% (active).

As for `N#C/C(=C\c1ccc(N2CCOCC2)o1)C(=O)NCCc1ccccc1`, the activation is 43.7% (active).

For `COC(=O)c1ccccc1-c1c2ccc(=N)cc-2oc2cc(N)ccc12`, the activation is 9.11%.

Take `Cc1ccccc1-n1nnnc1SCC(C)C`: the activation was 103% (active).

`Cc1ccc(-c2csc(NC(=O)CSc3nc4ccccc4o3)n2)cc1`: the activation is 2.75%.

As to `Cc1noc(C)c1S(=O)(=O)N(C)C[C@H]1Oc2ccc(NC(=O)CCC(F)(F)F)cc2C(=O)N([C@H](C)CO)C[C@@H]1C`, the activation is 10.2%.

Consider `COc1ccc(C2c3ccc(O)cc3Oc3ncn(Cc4ccco4)c(=N)c32)cc1` (stereo not drawn), for which the activation is 15.9% (active).

Turning to `Nc1nnnn1/N=C/c1cc(Cl)cc(Cl)c1O`, the activation was 11%.

In the case of `CCCCCOc1ccc(CN2CCOCC2)cc1Cl`, the activation is 74.8% (active).

Consider `CCOC(=O)Nc1ccc(NCc2ccc(F)cc2)nc1N`, for which the activation is 5.72%.

With `Cc1nc2c(C#N)cnn2c2c1CCN(Cc1ccccc1)N2C`, the activation is 389% (active).

Regarding `CC1(C)CCN2CCC(C)(C)c3c(O)ccc1c32`, the activation is 42.4% (active).

As for `CCCc1ccc(C(=O)NNc2cc(Cl)ccc2Cl)cc1`, the activation was 1.21%.

For the molecule `COc1ccc(C(=O)c2ccsc2N)cc1`, the activation was 22% (active).

`COc1ccc(-n2c(O)c(/C=N/NS(=O)(=O)c3cccc([N+](=O)[O-])c3)c3ccccc3c2=O)cc1OC`: the activation was 9.84%.

In the case of `CCOC(=O)c1ccccc1-n1nnnc1C`, the activation is 1.99%.

In the case of `Cc1cn2c(N)c(C=C3C=C(Cl)C(=O)C(Cl)=C3)c(=O)nc2s1`, the activation is 17.6% (active).

On to `O=C(c1cccs1)N1CCN=C1SCc1cccc(F)c1`, for which the activation was 0.56%.

Take `CCCCNc1nc(-c2ccccc2)nc(-n2ccnc2)n1`: the activation is 15.9% (active).

In the case of `COc1ccc(CC(=O)N(C)Cc2cccc(F)c2)cc1S(=O)(=O)N1CCOCC1`, the activation was 12.3% (active).

Consider `N#C/C(=C\c1ccc(N2CCOCC2)o1)c1nc2ccccc2[nH]1`, for which the activation was 29.6% (active).

In the case of `CCN=C(NC#N)SCc1c(F)cccc1Cl`, the activation was 11.4%.

`Cc1ccc(S(=O)(=O)Nc2nc3ccccc3nc2NCc2ccco2)cc1`: the activation is 23.7% (active).

In the case of `CC(=O)N1CCN(S(=O)(=O)c2cccc(C(=O)NNC(=O)c3ccc(Br)cc3)c2)CC1`, the activation is 7.22%.

As for `CCn1c(C(C)NC(C)=O)nc2ccccc21` (stereo not drawn), the activation was 16.6% (active).
